Drawing on ChEMBL document CHEMBL1137181, “Synthesis and DP-IV inhibition of cyano-pyrazoline derivatives as potent anti-diabetic agents” (Bioorg Med Chem Lett, 2004), this text covers IC50 and ED50 for 21 molecules.

Assay [1] addresses Dipeptidyl peptidase 4 (Rattus norvegicus, UniProt P14740). Put plainly: Inhibitory concentration against rat dipeptidyl peptidase IV. The gist of the method: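 Rat plasma (20 µL) as enzyme source, incubated 1 h at room temperature, pH 7.8, with Ala-Pro-AFC (40 µM) ± inhibitor dissolved in DMSO (5% final in assay). Released AFC read by fluorescence (ex 360 nm, em 485 nm). IC50 obtained by curve analysis.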

In assay [2] the target is Dipeptidyl peptidase 4 (Sus scrofa, UniProt P22411). Put plainly: Inhibitory concentration against dipeptidyl peptidase IV of porcine kidney. Format: functional, tissue-based. In short, it runs like this:
(§1)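 DP-IV activity from Caco-2 cells or porcine kidney, measured as AFC fluorescence (ex 360 nm, em 485 nm) liberated from Ala-Pro-AFC with or without inhibitor. Compounds in DMSO, 5% in assay mixture. IC50 obtained by curve analysis.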

In assay [3] the target is Dipeptidyl peptidase 4 (Mus musculus) (UniProt P28843). Put plainly: Effective dose for inhibition of dipeptidyl peptidase IV in mice after 1 hr subcutaneous administration. The format is functional, organism-based.
Sequence of Dipeptidyl peptidase 4 (Mus musculus) (P28843 whole entry, looked up): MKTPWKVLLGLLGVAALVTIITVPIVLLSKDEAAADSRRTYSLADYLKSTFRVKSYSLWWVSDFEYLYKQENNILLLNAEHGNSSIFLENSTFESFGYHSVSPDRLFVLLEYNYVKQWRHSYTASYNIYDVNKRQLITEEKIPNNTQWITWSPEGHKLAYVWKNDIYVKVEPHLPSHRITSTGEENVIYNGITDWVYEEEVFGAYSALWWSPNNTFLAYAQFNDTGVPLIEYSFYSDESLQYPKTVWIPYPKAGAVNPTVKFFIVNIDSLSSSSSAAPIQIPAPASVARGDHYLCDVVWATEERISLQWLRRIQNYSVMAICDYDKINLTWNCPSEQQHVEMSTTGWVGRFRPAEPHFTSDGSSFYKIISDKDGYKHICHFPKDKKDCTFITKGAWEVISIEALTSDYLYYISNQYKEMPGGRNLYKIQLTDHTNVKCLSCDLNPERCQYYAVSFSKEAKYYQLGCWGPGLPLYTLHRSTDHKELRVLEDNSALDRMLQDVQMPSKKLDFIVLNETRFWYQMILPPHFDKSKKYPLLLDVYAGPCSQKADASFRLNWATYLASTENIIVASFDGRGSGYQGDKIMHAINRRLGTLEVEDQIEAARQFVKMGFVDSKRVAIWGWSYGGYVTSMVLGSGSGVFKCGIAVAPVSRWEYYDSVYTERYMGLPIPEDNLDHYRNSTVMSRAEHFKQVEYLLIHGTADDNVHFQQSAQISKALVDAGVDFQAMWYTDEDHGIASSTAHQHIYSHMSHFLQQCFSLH
Assay [4] concerns the target Dipeptidyl peptidase 4 (Homo sapiens, UniProt P27487). Put plainly: Inhibitory concentration against dipeptidyl peptidase IV in Caco-2 cell assay. Format: functional, cell-based. The gist of the method:
as §1

Sequence of Dipeptidyl peptidase 4 (Sus scrofa, UniProt P22411) (P22411 whole entry): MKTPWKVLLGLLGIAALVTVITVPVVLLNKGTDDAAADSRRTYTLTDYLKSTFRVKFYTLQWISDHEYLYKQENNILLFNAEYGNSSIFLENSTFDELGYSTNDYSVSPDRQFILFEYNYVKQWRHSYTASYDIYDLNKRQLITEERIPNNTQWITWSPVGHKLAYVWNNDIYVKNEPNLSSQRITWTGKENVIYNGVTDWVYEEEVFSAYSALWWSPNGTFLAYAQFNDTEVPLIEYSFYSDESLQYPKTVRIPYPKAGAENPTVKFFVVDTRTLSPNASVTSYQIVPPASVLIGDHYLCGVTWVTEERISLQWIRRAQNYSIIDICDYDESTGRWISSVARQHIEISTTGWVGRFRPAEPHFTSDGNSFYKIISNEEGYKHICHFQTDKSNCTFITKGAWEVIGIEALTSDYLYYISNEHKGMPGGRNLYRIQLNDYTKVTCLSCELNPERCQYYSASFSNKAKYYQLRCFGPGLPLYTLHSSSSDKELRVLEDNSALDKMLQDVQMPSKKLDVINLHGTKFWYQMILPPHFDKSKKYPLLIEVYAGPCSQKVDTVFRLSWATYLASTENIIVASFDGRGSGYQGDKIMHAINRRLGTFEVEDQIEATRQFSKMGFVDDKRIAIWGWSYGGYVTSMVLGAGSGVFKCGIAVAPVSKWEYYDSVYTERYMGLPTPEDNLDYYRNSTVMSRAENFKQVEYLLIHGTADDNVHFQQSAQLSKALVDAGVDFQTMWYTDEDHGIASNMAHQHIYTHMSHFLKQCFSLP
Sequence of Dipeptidyl peptidase 4 (Rattus norvegicus, UniProt P14740) (P14740 whole entry): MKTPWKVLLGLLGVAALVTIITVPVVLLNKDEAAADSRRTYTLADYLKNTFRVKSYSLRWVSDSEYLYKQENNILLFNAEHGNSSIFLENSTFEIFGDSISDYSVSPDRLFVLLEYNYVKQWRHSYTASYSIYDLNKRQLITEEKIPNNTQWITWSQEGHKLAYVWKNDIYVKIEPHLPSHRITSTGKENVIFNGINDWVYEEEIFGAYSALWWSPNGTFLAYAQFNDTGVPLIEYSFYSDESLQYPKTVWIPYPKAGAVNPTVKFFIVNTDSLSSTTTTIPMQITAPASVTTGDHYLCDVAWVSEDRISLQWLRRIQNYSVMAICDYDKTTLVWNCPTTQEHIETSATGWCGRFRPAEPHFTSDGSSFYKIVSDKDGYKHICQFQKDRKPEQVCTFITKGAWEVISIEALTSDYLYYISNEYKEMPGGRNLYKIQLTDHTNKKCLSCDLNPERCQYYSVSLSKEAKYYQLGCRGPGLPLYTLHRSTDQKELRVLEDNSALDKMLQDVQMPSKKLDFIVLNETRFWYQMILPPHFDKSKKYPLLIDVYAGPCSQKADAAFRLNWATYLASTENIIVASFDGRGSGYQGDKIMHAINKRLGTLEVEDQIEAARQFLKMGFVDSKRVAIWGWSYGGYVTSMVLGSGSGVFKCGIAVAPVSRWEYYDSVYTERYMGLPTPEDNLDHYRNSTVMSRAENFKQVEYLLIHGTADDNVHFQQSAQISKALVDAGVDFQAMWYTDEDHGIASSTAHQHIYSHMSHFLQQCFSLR
Sequence of Dipeptidyl peptidase 4 (Homo sapiens, UniProt P27487) (P27487 whole entry): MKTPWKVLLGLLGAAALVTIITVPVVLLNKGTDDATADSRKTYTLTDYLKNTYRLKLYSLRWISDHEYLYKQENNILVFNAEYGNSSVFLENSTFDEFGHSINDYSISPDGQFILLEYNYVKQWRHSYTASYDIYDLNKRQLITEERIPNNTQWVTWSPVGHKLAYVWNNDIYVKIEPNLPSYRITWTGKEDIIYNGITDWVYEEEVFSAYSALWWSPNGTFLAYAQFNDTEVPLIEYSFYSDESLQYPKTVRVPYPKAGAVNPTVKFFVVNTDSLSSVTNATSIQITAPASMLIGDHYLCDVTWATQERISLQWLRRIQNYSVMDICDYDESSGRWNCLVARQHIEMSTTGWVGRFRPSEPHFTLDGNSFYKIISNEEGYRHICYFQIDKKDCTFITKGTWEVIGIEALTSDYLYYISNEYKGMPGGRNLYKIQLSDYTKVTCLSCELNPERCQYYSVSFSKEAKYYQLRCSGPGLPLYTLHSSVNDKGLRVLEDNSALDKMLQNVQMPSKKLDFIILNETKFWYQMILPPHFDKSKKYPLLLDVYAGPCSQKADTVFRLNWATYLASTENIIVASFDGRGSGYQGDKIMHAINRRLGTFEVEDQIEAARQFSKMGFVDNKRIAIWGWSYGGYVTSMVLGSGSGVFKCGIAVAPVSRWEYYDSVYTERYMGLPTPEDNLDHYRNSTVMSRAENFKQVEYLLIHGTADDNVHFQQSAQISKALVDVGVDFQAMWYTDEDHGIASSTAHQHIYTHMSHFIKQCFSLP

For orientation: IC50 means the concentration at which inhibition is half-maximal. In assay [1], `N#CC1CC=NN1C(=O)CNC1CCC(Nc2ccc([N+](=O)[O-])cn2)CC1` (stereo not drawn) displayed an IC50 of 1200 nM.
`N#CC1CC=NN1C(=O)CNC12CC3CC(CC(O)(C3)C1)C2` (stereo not drawn): the IC50 in assay [1] was 6400 nM.
Consider `N#Cc1ccc(NCCNCC(=O)N2N=CC[C@H]2C#N)nc1`, for which the 50% inhibitory concentration (IC50) in assay [2] is 440 nM; in assay [1] it was 360 nM.
`N#CC1CC=NN1C(=O)CNC1CC2CCC1C2` (stereo not drawn) returned an IC50 in assay [1] of 2100 nM.
`C[C@@H](N)C(=O)N1N=CCC1C#N` (stereo partly drawn) showed an IC50 in assay [1] of 1200 nM.
The same measure, in the same setting: the figure for `N#CC1CC=NN1C(=O)CNC1CCCCC1` (stereo in doubt; 5c) is 2800 nM; for `N#CC1CC=NN1C(=O)CNCCNc1ccc([N+](=O)[O-])cn1` (stereo not drawn) it is 1200 nM.
For `N#Cc1ccc(NCCNCC(=O)N2NCC[C@H]2C#N)nc1`, the half-inhibitory concentration (IC50) in assay [1] came to 60 nM.
As usually defined, the ED50 is the dose that gives a 50% effect, or the effect in half of the subjects. Read a high ED50 as weaker potency. Take `CCC(C)[C@@H](N)C(=O)N1N=CCC1C#N` (stereo partly drawn): the IC50 came to 80 nM in assay [2], 220 nM in assay [1] and 130 nM in assay [4]. The molecule further registered an ED50 in assay [3] of 16.1 mg/kg.
`CC(C)C[C@H](N)C(=O)N1N=CCC1C#N` (stereo partly drawn): the 50% inhibitory concentration (IC50) in assay [1] came to 4300 nM.
The same measure, in the same setting: as for `N#CC1CC=NN1C(=O)CNC1CCC(NC(=O)c2ccccc2)CC1` (stereo not drawn), the figure is 4400 nM.
On to `N#Cc1ccc(NCCNCC(=O)N2N=CC[C@@H]2C#N)nc1`, for which the 50% inhibitory concentration (IC50) was 6820 nM in assay [2] and 5200 nM in assay [1].
The molecule `N#CC1CC=NN1C(=O)CNC12CC3CC(CC(C3)C1)C2` (stereo not drawn) had an IC50 in assay [1] of 1500 nM.
Consider `CC(C)(C)NCC(=O)N1N=CCC1C#N` (stereo in doubt; 5a), for which half-maximal inhibition in assay [1] (IC50) was put at 24400 nM. Against the preceding molecule, the IC50 is about 16-fold higher.
The molecule `CC(C)[C@@H](N)C(=O)N1N=CCC1C#N` (stereo partly drawn) gave an IC50 in assay [1] of 1900 nM.
Regarding `N#CC1CC=NN1C(=O)[C@H](CCCCN)NC(=O)OCc1ccccc1` (stereo partly drawn), in assay [1], the IC50 was 660 nM.
In the case of `N#Cc1ccc(NCCNCC(=O)N2N=CCC2C#N)nc1` (stereo not drawn), the figures for the 50% inhibitory concentration (IC50) in assay [2] and in assay [1] were 960 nM and 800 nM, respectively. Moreover, the 50% effect level in assay [3] (ED50) was put at a dose of 4.1 mg/kg.
In turn, `N#CC1CC=NN1C(=O)CNC1C2CC3CC(C2)CC1C3` (stereo not drawn) had a half-maximal inhibitory concentration (IC50) in assay [1] of 3200 nM.
Molecule `N#CC1CC=NN1C(=O)CNC1CCCCCCC1` (stereo not drawn) had an IC50 in assay [1] of 2600 nM.
In the case of `N#CC1CC=NN1C(=O)CNC1CCCC1` (stereo not drawn), in assay [1], inhibition was half-maximal at 1300 nM (IC50).
Consider `N#CC1CC=NN1C(=O)CNC1CCCCC1` (stereo in doubt; 1g), for which half-maximal inhibition in assay [1] (IC50) was put at 2300 nM.
